36 molecules from ChEMBL document CHEMBL1914317, “Triazole ring-opening leads to the discovery of potent nonsteroidal 17β-hydroxysteroid dehydrogenase type 2 inhibitors” (Eur J Med Chem, 2011) can be followed below.

SMILES strings stand for the structures. The source made the active and inactive calls. No cut-off for these calls is given here.

The target of assay [1] is T1, Estrogen receptor (Homo sapiens) (UniProt P03372).
T1 sequence (whole entry): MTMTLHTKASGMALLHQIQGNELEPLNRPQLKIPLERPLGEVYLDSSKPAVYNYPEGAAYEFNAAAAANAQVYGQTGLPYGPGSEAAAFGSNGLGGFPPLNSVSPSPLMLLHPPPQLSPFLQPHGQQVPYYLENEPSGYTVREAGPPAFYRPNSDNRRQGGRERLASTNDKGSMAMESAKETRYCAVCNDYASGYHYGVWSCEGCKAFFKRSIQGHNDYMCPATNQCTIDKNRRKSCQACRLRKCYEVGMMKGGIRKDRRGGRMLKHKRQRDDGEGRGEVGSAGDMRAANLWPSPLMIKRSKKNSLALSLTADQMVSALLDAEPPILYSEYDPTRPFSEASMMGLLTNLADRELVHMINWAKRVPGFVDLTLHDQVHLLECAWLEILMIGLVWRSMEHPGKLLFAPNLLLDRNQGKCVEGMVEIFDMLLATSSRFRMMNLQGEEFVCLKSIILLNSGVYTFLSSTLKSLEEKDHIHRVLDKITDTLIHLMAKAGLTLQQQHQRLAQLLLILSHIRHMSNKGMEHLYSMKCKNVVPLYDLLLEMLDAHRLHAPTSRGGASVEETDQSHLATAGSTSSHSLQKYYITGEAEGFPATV
In words: Displacement of [3H]estradiol from human recombinant ERalpha assessed as relative binding affinity after 1 hr by liquid scintillation counting relative to estradiol. The gist of the method: (§1)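 Recombinant human ERα or ERβ (0.25 pmol) incubated with [3H]-E2 (10 nM) plus test compound, 1 h at room temperature; compound in DMSO (5% final). Nonspecific binding defined with diethylstilbestrol (10 µM). Receptor–ligand complexes captured on hydroxyapatite, washed, resuspended in ethanol, counted by liquid scintillation.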
In general terms: In a radioligand displacement assay an active substance lowers the binding of a labelled ligand.

In assay [2] the target is Estrogen receptor beta (Homo sapiens) (UniProt Q92731). In words: Displacement of [3H]estradiol from human recombinant ERbeta assessed as relative binding affinity after 1 hr by liquid scintillation counting relative to estradiol. The gist of the method:
as §1

Another assay is filed under the species Homo sapiens. As to the kind of experiment: Selectivity ratio of IC50 for human placental 17beta-HSD1 to IC50 for human placental 17beta-HSD2.
The target in assay [3] is T2, 17-beta-hydroxysteroid dehydrogenase type 2 (Homo sapiens) (UniProt P37059).
T2 sequence (whole entry): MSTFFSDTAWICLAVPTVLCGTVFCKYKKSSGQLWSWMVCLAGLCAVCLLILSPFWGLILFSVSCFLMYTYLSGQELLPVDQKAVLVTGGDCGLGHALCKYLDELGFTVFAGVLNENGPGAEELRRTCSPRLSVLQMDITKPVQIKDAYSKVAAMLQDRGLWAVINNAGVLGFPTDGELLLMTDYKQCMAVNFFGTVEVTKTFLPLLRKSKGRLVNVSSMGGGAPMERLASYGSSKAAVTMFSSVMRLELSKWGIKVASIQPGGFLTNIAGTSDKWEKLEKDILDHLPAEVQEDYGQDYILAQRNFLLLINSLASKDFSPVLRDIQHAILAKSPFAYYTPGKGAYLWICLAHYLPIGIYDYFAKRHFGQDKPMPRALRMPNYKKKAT
In words: Inhibition of 17beta-HSD2. The following applies: concentration not given here. The essentials: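 Human placental microsomal fraction (150,000 g) with NAD+ 1500 µM, 37 °C, in 50 mM phosphate buffer containing 20% glycerol and 1 mM EDTA; DMSO 1% final. Started with unlabelled plus [3H]-E2 (500 nM final), run 20 min, stopped with HgCl2, ether-extracted. E1/E2 separated by HPLC with radioflow detection; % conversion = E1/(E1+E2)×100. At least three independent experiments.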

In assay [4] the target is T3, 17-beta-hydroxysteroid dehydrogenase type 1 (Homo sapiens) (UniProt P14061).
T3 sequence (whole entry): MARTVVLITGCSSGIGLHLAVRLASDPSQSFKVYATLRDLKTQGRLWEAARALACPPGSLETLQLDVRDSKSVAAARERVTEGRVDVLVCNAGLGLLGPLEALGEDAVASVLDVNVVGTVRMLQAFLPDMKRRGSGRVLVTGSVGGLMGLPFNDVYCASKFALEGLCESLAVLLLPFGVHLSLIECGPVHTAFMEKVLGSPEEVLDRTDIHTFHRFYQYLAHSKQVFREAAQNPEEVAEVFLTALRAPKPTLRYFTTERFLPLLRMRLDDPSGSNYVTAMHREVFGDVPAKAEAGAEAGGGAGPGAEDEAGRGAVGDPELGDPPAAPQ
In words: Inhibition of human placental 17beta-HSD1 using [2,4,6,7-3H]-estrone as substrate at 1 uM after 10 mins by radio flow detector-based HPLC analysis in presence of NADH as cofactor. The essentials:
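Placental enzyme from the cytosolic fraction after ammonium sulfate precipitation. Incubated with NADH 500 µM, test compound and unlabelled plus [3H]-E1 (500 nM final), 10 min at 37 °C. Stopped, extracted, and steroids separated by HPLC with radioflow detection, as for the type 2 assay.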

Assay [5] deals with T2, 17-beta-hydroxysteroid dehydrogenase type 2 (Homo sapiens). In words: Inhibition of human placental 17beta-HSD2 assessed as formation of [2,4,6,7-3H]-estrone using [2,4,6,7-3H]-estradiol as substrate at 1 uM after 20 mins by radio flow detector-based HPLC analysis in presence of NAD+ as cofactor.
Assay [6] has as its target T4, 17-beta-hydroxysteroid dehydrogenase type 1 (Homo sapiens, UniProt P14061).
T4 sequence (P14061 whole entry): T3 sequence (whole entry)
As to the kind of experiment: Inhibition of human placental 17beta-HSD1 using [2,4,6,7-3H]-estrone as substrate after 10 mins by radio flow detector-based HPLC analysis in presence of NADH as cofactor. The gist of the method:
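Enzyme was the ammonium sulfate–precipitated cytosolic fraction of fresh homogenised human placenta. It was incubated at 37 °C for 10 min with NADH (500 µM), inhibitor, and unlabelled plus [3H]-E1 (final 500 nM, 0.15 µCi). Reaction stopped with HgCl2, then ether extraction. E1/E2 were separated by HPLC with radioflow detection.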

For assay [7], the target named is T5, 17-beta-hydroxysteroid dehydrogenase type 2 (Homo sapiens, UniProt P37059).
T5 sequence (P37059 whole entry): T2 sequence (whole entry)
As to the kind of experiment: Inhibition of human placental 17beta-HSD2 assessed as formation of [2,4,6,7-3H]-estrone using [2,4,6,7-3H]-estradiol as substrate after 20 mins by radio flow detector-based HPLC analysis in presence of NAD+ as cofactor.

Estrogen receptor beta (Homo sapiens), sequence (Q92731 whole entry): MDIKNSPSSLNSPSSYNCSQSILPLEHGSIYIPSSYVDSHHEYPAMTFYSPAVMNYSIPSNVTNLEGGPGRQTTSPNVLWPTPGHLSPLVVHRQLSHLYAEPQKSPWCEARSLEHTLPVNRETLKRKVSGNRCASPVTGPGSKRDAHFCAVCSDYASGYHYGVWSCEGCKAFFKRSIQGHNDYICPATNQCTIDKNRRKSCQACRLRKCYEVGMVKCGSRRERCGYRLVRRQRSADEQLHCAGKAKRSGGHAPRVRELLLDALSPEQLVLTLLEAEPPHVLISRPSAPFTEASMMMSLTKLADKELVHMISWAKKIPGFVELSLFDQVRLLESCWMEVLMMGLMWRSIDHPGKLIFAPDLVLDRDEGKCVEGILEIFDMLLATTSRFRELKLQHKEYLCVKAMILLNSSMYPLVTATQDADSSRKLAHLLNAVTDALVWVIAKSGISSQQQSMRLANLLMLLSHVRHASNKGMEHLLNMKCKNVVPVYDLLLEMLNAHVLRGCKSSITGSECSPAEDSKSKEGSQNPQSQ

Turning to `COc1cccc(CN(C)C(=O)c2ccc(-c3cccc(C)c3)cc2)c1`, the RBA in assay [1] and in assay [2] was less than 0.1% each time. Besides, the Ratio IC50 in the assay filed under Homo sapiens is more than 375.

`CN(Cc1cccc(O)c1)C(=O)c1ccc(-c2cccc(O)c2F)s1`: the RBA in assay [1] and in assay [2] was less than 0.1% in each case.

Turning to `COc1cccc(CN(C)C(=O)c2ccc(-c3cccc(OC)c3)cc2)c1`, the RBA in assay [1] and in assay [2] was less than 0.1% in each case.

As to `CN(Cc1cccc(O)c1)C(=O)c1ccc(-c2cccc(O)c2)cc1`, the RBA in assay [1] and in assay [2] was less than 0.1% throughout.

`COc1cccc(-c2ccc(C(=O)N(C)Cc3cccc(O)c3)s2)c1F`: the RBA in assay [1] and in assay [2] was less than 0.1% in each case. Moreover, in the assay listed under Homo sapiens, the Ratio IC50 came to 73.

With `CN(Cc1cccc(O)c1)C(=O)c1ccc(-c2ccccc2)s1`, the RBA in assay [1] and in assay [2] was less than 0.1% in each case.

On to `CN(Cc1ccccc1)C(=O)c1ccc(-c2ccc(O)cc2)s1`, for which the RBA in assay [1] and in assay [2] was less than 0.1% in each case.

On to `COc1ccc(-c2ccc(C(=O)N(C)Cc3cccc(O)c3)s2)cc1`, for which the RBA in assay [1] and in assay [2] was less than 0.1% each time. Further, the Ratio IC50 in the assay filed under Homo sapiens is more than 250.

Regarding `CN(Cc1cccc(O)c1)C(=O)c1ccc(-c2cccc(F)c2)s1`, the RBA in assay [1] and in assay [2] was less than 0.1% throughout. Besides, the Ratio IC50 in the assay listed under Homo sapiens came to 10.

The term inhibition denotes the share of the control response that was lost under treatment. In assay [3], `Cn1nc(-c2cccc(O)c2)nc1-c1ccc(-c2cccc(O)c2)cc1` gave an inhibition of 42%.

Consider `CN(Cc1cccc(O)c1)C(=O)c1cccc(-c2ccc(O)cc2)c1`, for which the RBA in assay [1] and in assay [2] was less than 0.1% in each case.

In the case of `COc1ccc(-c2cccc(C(=O)N(C)Cc3cccc(OC)c3)c2)cc1`, the inhibition entry in assay [4] is “inactive”. The RBA in assay [1] and in assay [2] was less than 0.1% each time. For the same molecule, the inhibition in assay [5] turned out to be 11%.

As for `COc1cccc(CN(C)C(=O)c2ccc(-c3ccccc3OC)s2)c1`, the inhibition result in assay [4] was “inactive”. For the same molecule, the RBA in assay [1] and in assay [2] was less than 0.1% throughout. Further, in assay [5], the inhibition is 49%.

With `CN(Cc1ccccc1)C(=O)c1ccc(-c2cccc(O)c2)s1`, the RBA in assay [1] and in assay [2] was less than 0.1% in each case.

Turning to `CN(Cc1cccc(O)c1)C(=O)c1ccc(-c2ccccc2O)s1`, the RBA in assay [1] and in assay [2] was less than 0.1% throughout. The Ratio IC50 in the assay filed under Homo sapiens is 20.

Take `CN(Cc1cccc(O)c1)C(=O)c1ccc(-c2cccc(N(C)C)c2)s1`: the RBA in assay [1] and in assay [2] was less than 0.1% throughout. Also, the Ratio IC50 in the assay listed under Homo sapiens worked out at 75.

With `COc1cccc(CN(C)C(=O)c2ccc(-c3cccc(OC)c3)s2)c1`, the RBA in assay [1] and in assay [2] was less than 0.1% in each case. For the same molecule, the Ratio IC50 in the assay filed under Homo sapiens was more than 250.

On to `CN(C(=O)Cc1cccc(O)c1)c1cccc(-c2ccc(O)cc2)c1`, for which the inhibition result in assay [4] is “inactive”. The RBA in assay [1] and in assay [2] was less than 0.1% throughout. Moreover, in assay [5], the inhibition worked out at 39%.

Take `C[C@]12CC[C@@H]3c4ccc(O)cc4CC[C@H]3[C@@H]1CC[C@@]21CCCC(=O)O1`: the RBA in assay [1] and in assay [2] was less than 0.1% each time. Moreover, the inhibition in assay [3] was found to be 62%; in assay [5], 65%.

For `COc1cccc(-c2ccc(C(=O)N(C)Cc3ccccc3)s2)c1`, the RBA in assay [1] and in assay [2] was less than 0.1% throughout.

Turning to `CN(Cc1cccc(O)c1)C(=O)c1ccc(-c2ccc(O)cc2)s1`, the RBA in assay [1] and in assay [2] was less than 0.1% in each case. The Ratio IC50 in the assay listed under Homo sapiens is 15.

Consider `COc1ccccc1-c1ccc(C(=O)N(C)Cc2ccccc2)s1`, for which the RBA in assay [1] and in assay [2] was less than 0.1% each time.

Regarding `COc1ccc(-c2ccc(C(=O)N(C)Cc3ccccc3)s2)cc1`, the RBA in assay [1] and in assay [2] was less than 0.1% throughout.

For orientation: IC50 means the concentration that gives 50% inhibition. Consider `CN(Cc1cccc(O)c1)C(=O)c1ccc(-c2cccc(O)c2)s1`, for which the RBA in assay [1] and in assay [2] was less than 0.1% each time. Moreover, the half-inhibitory concentration (IC50) in assay [6] was 5450 nM. Besides, the Ratio IC50 in the assay listed under Homo sapiens is 14.

Regarding `CN(Cc1ccccc1)C(=O)c1ccc(-c2ccccc2O)s1`, the RBA in assay [1] and in assay [2] was less than 0.1% throughout.

Turning to `Cc1cccc(-c2ccc(C(=O)N(C)Cc3cccc(O)c3)s2)c1`, the RBA in assay [1] and in assay [2] was less than 0.1% throughout. The Ratio IC50 in the assay listed under Homo sapiens was determined as 65.

On to `COc1ccc(-c2ccc(C(=O)N(C)Cc3cccc(OC)c3)s2)cc1`, for which the RBA in assay [1] and in assay [2] was less than 0.1% each time.

With `COc1cccc(CN(C)C(=O)c2ccc(-c3ccc(C#N)cc3)s2)c1`, the inhibition result in assay [4] and in assay [5] was “inactive” throughout. In addition, the RBA in assay [1] and in assay [2] was less than 0.1% each time.

Regarding `CN(Cc1cccc(O)c1)C(=O)c1cccc(-c2cccc(O)c2)c1`, the RBA in assay [1] and in assay [2] was less than 0.1% in each case. In the assay filed under Homo sapiens, the Ratio IC50 was 8.

`COc1cccc(CN(C)C(=O)c2ccc(-c3ccccc3)s2)c1`: the RBA in assay [1] and in assay [2] was less than 0.1% in each case.

Take `Cc1cccc(-c2ccc(C(=O)N(C)Cc3cccc(O)c3)cc2)c1`: the RBA in assay [1] and in assay [2] was less than 0.1% in each case.

Turning to `CN1C(=O)C[C@@H](c2ccccc2)[C@H]1[C@H](O)c1ccc(-c2cccnc2)s1`, the 50% inhibitory concentration (IC50) in assay [7] came to 50 nM.

In the case of `CN(Cc1cccc(O)c1)C(=O)c1ccc(-c2ccc(F)cc2)s1`, the RBA in assay [1] and in assay [2] was less than 0.1% in each case.

For the molecule `COc1cccc(CN(C)C(=O)c2cccc(-c3cccc(OC)c3)c2)c1`, the RBA in assay [1] and in assay [2] was less than 0.1% each time.

In assay [3], `Cn1nc(-c2cccc(O)c2)nc1-c1ccc(-c2cccc(O)c2)s1` displayed an inhibition of 30%.

On to `CN(Cc1cccc(O)c1)C(=O)c1ccc(-c2ccc(C#N)cc2)s1`, for which the RBA in assay [1] and in assay [2] was less than 0.1% each time.
